Experimental findings from ChEMBL document CHEMBL1142169, “In vitro antibacterial activity of the pyrrolopyrazolyl-substituted oxazolidinone RWJ-416457” (2007) are described below.

In brackets after ≈: the same amount, converted by molar mass.

Broadly, the MIC50 is the lowest concentration that inhibits either 50% of growth or 50% of the strains tested, depending on the study. As usually defined, the MIC90 is an inhibitory concentration at the 90% level, which refers to growth in some studies and to a panel of isolates in others. Broadly, the MIC is the least concentration at which growth counts as inhibited. A higher MIC goes with a need for much substance.

Common to all, as to assay type: functional
The subject of assay [1] is Streptococcus pneumoniae. In words: Antibacterial activity against fluoroquinolone-resistant Streptococcus pneumoniae. The method, boiled down: (§1)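 MIC by CLSI (formerly NCCLS) broth microdilution for aerobically growing bacteria.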
Assay [2] has as its system Legionella pneumophila. In words: Antibacterial activity against Legionella pneumophila. In a few lines:
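L. pneumophila broth microdilution. Inoculum suspended in buffered yeast extract broth and added to wells holding serial antibiotic dilutions. Incubated aerobically at 34°C to 36°C for 48 h. MIC taken as the lowest concentration inhibiting visible growth.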

Assay [3] has as its system Mycoplasmoides pneumoniae. In words: Antibacterial activity against Mycoplasma pneumoniae. In a few lines: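 Microbroth MIC following Waites et al. Isolates were titred in SP4 glucose broth by serial 10-fold dilution to count color changing units. Drug was serially diluted in antibiotic-free SP4 glucose broth and inoculated at 104 CCU/ml, then incubated at 35°C until control wells changed color. The MIC was the lowest concentration preventing color change.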

The test system of assay [4] is Staphylococcus aureus. The experiment in a line: Antibacterial activity against Staphylococcus aureus. The method, boiled down: as §1
The test system of assay [5] is Staphylococcus aureus. The experiment in a line: Antibacterial activity against methicillin-susceptible Staphylococcus aureus. The method, boiled down: as §1
Assay [6] has as its system Staphylococcus aureus. In words: Antibacterial activity against methicillin-resistant Staphylococcus aureus. The method, boiled down:
as §1

In assay [7] the test system is Staphylococcus aureus. The experiment in a line: Antibacterial activity against vancomycin-intermediate methicillin-resistant Staphylococcus aureus. In a few lines: as §1
In assay [8] the test system is Staphylococcus aureus. In words: Antibacterial activity against community-acquired methicillin-resistant Staphylococcus aureus. In a few lines: as §1
Assay [9] relates to Staphylococcus. In words: Antibacterial activity against coagulase-negative staphylococci. The method, boiled down: as §1
For assay [10], the system named is Staphylococcus. The experiment in a line: Antibacterial activity against methicillin-susceptible coagulase-negative staphylococci. The method, boiled down:
as §1

Assay [11] relates to Staphylococcus. The experiment in a line: Antibacterial activity against methicillin-resistant coagulase-negative staphylococci. In a few lines:
as §1

The test system of assay [12] is Enterococcus faecium. The experiment in a line: Antibacterial activity against linezolid-susceptible Enterococcus faecium. The method, boiled down:
as §1

Assay [13] concerns Enterococcus faecalis. In words: Antibacterial activity against linezolid-susceptible Enterococcus faecalis. The method, boiled down: as §1
The test system of assay [14] is Streptococcus pyogenes. In words: Antibacterial activity against macrolide-resistant Streptococcus pyogenes. In a few lines: as §1
For assay [15], the system named is Streptococcus pneumoniae. In words: Antibacterial activity against Streptococcus pneumoniae. The method, boiled down: as §1
For assay [16], the system named is Streptococcus pneumoniae. The experiment in a line: Antibacterial activity against penicillin-resistant Streptococcus pneumoniae. In a few lines:
as §1

Assay [17] concerns Streptococcus pneumoniae. The experiment in a line: Antibacterial activity against macrolide-resistant Streptococcus pneumoniae. In a few lines: as §1
Assay [18] relates to Moraxella catarrhalis. The experiment in a line: Antibacterial activity against Moraxella catarrhalis. The method, boiled down:
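MIC determined by the CLSI (formerly NCCLS) broth microdilution procedure for aerobically growing bacteria.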

Assay [19] has as its system Staphylococcus aureus. In words: Antibacterial activity against methicillin-resistant Staphylococcus aureus OC 2878 by time kill experiments. The method, boiled down: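 Time-kill by CLSI methodology with drug at four times the MIC against MRSA OC 2878, alongside a drug-free control culture. Viable counts were followed over time.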
In assay [20] the test system is Enterococcus faecalis. The experiment in a line: Antibacterial activity against Enterococcus faecalis ATCC 51922 by time kill experiments. The method, boiled down: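 Time-kill curves run per CLSI methodology, with drug at four times the MIC measured for the isolate. Growth in drug-containing medium was followed alongside a drug-free control medium over time.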

In the case of `C[C@H]1COc2c(N3CCN(C)CC3)c(F)cc3c(=O)c(C(=O)O)cn1c23.C[C@H]1COc2c(N3CCN(C)CC3)c(F)cc3c(=O)c(C(=O)O)cn1c23.O` [LEVOFLOXACIN], the MIC50 in [1] is 16 µg/mL; in assay [2], 0.12 µg/mL; in [3], 0.5 µg/mL. In addition, the MIC90 in assay [1] is over 16 µg/mL; in [2] it was 0.5 µg/mL; in assay [3], 1 µg/mL.
For `CC(=O)NC[C@H]1CN(c2ccc(N3CCOCC3)c(F)c2)C(=O)O1` [LINEZOLID], the MIC50 in assay [4] is 4 µg/mL (≈ 11.9 µM); in [5] it was 2 µg/mL (≈ 5.93 µM); in assay [6] it was 4 µg/mL (≈ 11.9 µM); in [7] it was 1 µg/mL (≈ 2.96 µM); in [8], 4 µg/mL (≈ 11.9 µM); in [9], 2 µg/mL (≈ 5.93 µM). Also, the MIC50 is 1 µg/mL (≈ 2.96 µM) in assay [10]; 2 µg/mL (≈ 5.93 µM) in [11]; 2 µg/mL (≈ 5.93 µM) in assay [12]; 2 µg/mL (≈ 5.93 µM) in assay [13]; 1 µg/mL (≈ 2.96 µM) in assay [14]; 1 µg/mL (≈ 2.96 µM) in assay [15]. For the same compound, the MIC50 is 1 µg/mL (≈ 2.96 µM) in [16]; 1 µg/mL (≈ 2.96 µM) in assay [17]; 0.5 µg/mL (≈ 1.48 µM) in assay [1]; 8 µg/mL (≈ 23.7 µM) in [18]; 4 µg/mL (≈ 11.9 µM) in [2]; over 64 µg/mL in assay [3]. Further, the MIC90 in [4] amounted to 4 µg/mL (≈ 11.9 µM); in [5], 4 µg/mL (≈ 11.9 µM); in assay [6] it was 4 µg/mL (≈ 11.9 µM); in assay [7], 4 µg/mL (≈ 11.9 µM); in assay [8] it was 4 µg/mL (≈ 11.9 µM); in [9], 2 µg/mL (≈ 5.93 µM). For the same compound, the MIC90 in assay [10] was found to be 2 µg/mL (≈ 5.93 µM); in [11], 2 µg/mL (≈ 5.93 µM); in assay [12], 4 µg/mL (≈ 11.9 µM); in assay [13], 2 µg/mL (≈ 5.93 µM); in [14], 2 µg/mL (≈ 5.93 µM); in [15] it was 1 µg/mL (≈ 2.96 µM). For the same compound, the MIC90 in assay [16] was 1 µg/mL (≈ 2.96 µM); in assay [17], 1 µg/mL (≈ 2.96 µM); in assay [1] it was 1 µg/mL (≈ 2.96 µM); in assay [18], 8 µg/mL (≈ 23.7 µM); in [2], 16 µg/mL (≈ 47.4 µM); in assay [3], over 64 µg/mL.
In assay [16], `CC1(C)S[C@@H]2[C@H](NC(=O)Cc3ccccc3)C(=O)N2[C@H]1C(=O)O` [PENICILLIN G] registered an MIC50 of 2 µg/mL (≈ 5.98 µM) and an MIC90 of 4 µg/mL (≈ 12 µM).
As to `CN[C@H](CC(C)C)C(=O)N[C@H]1C(=O)N[C@@H](CC(N)=O)C(=O)N[C@H]2C(=O)N[C@H]3C(=O)N[C@H](C(=O)N[C@H](C(=O)O)c4cc(O)cc(O)c4-c4cc3ccc4O)[C@H](O)c3ccc(c(Cl)c3)Oc3cc2cc(c3O[C@@H]2O[C@H](CO)[C@@H](O)[C@H](O)[C@H]2O[C@H]2C[C@](C)(N)[C@H](O)[C@H](C)O2)Oc2ccc(cc2Cl)[C@H]1O` [VANCOMYCIN], the MIC50 is 1 µg/mL (≈ 0.69 µM) in assay [4]; 1 µg/mL (≈ 0.69 µM) in assay [5]; 1 µg/mL (≈ 0.69 µM) in assay [6]; 4 µg/mL (≈ 2.76 µM) in assay [7]; 1 µg/mL (≈ 0.69 µM) in assay [8]; 2 µg/mL (≈ 1.38 µM) in [9]. In addition, the MIC50 in assay [10] is 2 µg/mL (≈ 1.38 µM); in assay [11], 2 µg/mL (≈ 1.38 µM); in assay [12] it was over 16 µg/mL; in assay [13] it was 4 µg/mL (≈ 2.76 µM). The MIC90 in assay [4] was determined as 4 µg/mL (≈ 2.76 µM); in assay [5] it was 2 µg/mL (≈ 1.38 µM); in assay [6] it was 4 µg/mL (≈ 2.76 µM); in assay [7], 8 µg/mL (≈ 5.52 µM); in assay [8] it was 1 µg/mL (≈ 0.69 µM); in assay [9], 4 µg/mL (≈ 2.76 µM). The MIC90 is 4 µg/mL (≈ 2.76 µM) in [10], 4 µg/mL (≈ 2.76 µM) in assay [11], over 16 µg/mL in assay [12] and over 16 µg/mL in assay [13].
In the case of `Cc1onc(-c2ccccc2)c1C(=O)N[C@@H]1C(=O)N2[C@@H]1SC(C)(C)[C@@H]2C(=O)O` [OXACILLIN], the MIC50 in assay [6] is over 32 µg/mL; in assay [7], over 32 µg/mL; in assay [8], 32 µg/mL (≈ 79.7 µM); in assay [9], over 16 µg/mL; in assay [10] it was 0.12 µg/mL (≈ 0.299 µM); in [11], over 16 µg/mL. Further, the MIC90 is over 32 µg/mL in [6]; over 32 µg/mL in assay [7]; 32 µg/mL (≈ 79.7 µM) in [8]; over 16 µg/mL in assay [9]; 0.25 µg/mL (≈ 0.623 µM) in assay [10]; over 16 µg/mL in assay [11].
In the case of `CC(=O)NC[C@H]1CN(c2ccc(N3Cc4cn(C)nc4C3)c(F)c2)C(=O)O1`, the MIC50 in [4] was 1 µg/mL (≈ 2.68 µM); in assay [5] it was 1 µg/mL (≈ 2.68 µM); in [6] it was 1 µg/mL (≈ 2.68 µM); in assay [7] it was 0.5 µg/mL (≈ 1.34 µM); in [8] it was 1 µg/mL (≈ 2.68 µM); in [9], 0.5 µg/mL (≈ 1.34 µM). Besides, the MIC50 was 0.5 µg/mL (≈ 1.34 µM) in [10]; 0.5 µg/mL (≈ 1.34 µM) in assay [11]; 1 µg/mL (≈ 2.68 µM) in assay [12]; 0.5 µg/mL (≈ 1.34 µM) in [13]; 0.5 µg/mL (≈ 1.34 µM) in assay [14]; 0.5 µg/mL (≈ 1.34 µM) in assay [15]. In addition, the MIC50 is 0.5 µg/mL (≈ 1.34 µM) in [16]; 0.5 µg/mL (≈ 1.34 µM) in [17]; 0.5 µg/mL (≈ 1.34 µM) in assay [1]; 2 µg/mL (≈ 5.36 µM) in [18]; 4 µg/mL (≈ 10.7 µM) in assay [2]; 16 µg/mL (≈ 42.9 µM) in assay [3]. Besides, the MIC90 in [4] stood at 2 µg/mL (≈ 5.36 µM); in assay [5], 2 µg/mL (≈ 5.36 µM); in assay [6] it was 2 µg/mL (≈ 5.36 µM); in assay [7], 2 µg/mL (≈ 5.36 µM); in [8], 2 µg/mL (≈ 5.36 µM); in assay [9], 1 µg/mL (≈ 2.68 µM). The MIC90 in assay [10] stood at 0.5 µg/mL (≈ 1.34 µM); in [11] it was 1 µg/mL (≈ 2.68 µM); in assay [12], 1 µg/mL (≈ 2.68 µM); in assay [13] it was 1 µg/mL (≈ 2.68 µM); in [14], 0.5 µg/mL (≈ 1.34 µM); in [15], 0.5 µg/mL (≈ 1.34 µM). The MIC90 stood at 0.5 µg/mL (≈ 1.34 µM) in assay [16]; 0.5 µg/mL (≈ 1.34 µM) in assay [17]; 0.5 µg/mL (≈ 1.34 µM) in assay [1]; 4 µg/mL (≈ 10.7 µM) in assay [18]; 8 µg/mL (≈ 21.4 µM) in [2]; 32 µg/mL (≈ 85.7 µM) in assay [3]. In addition, the MIC in [19] and in [20] was 1 µg/mL (≈ 2.68 µM) each time.
With `CC[C@H]1OC(=O)[C@H](C)[C@@H](O[C@H]2C[C@@](C)(OC)[C@@H](O)[C@H](C)O2)[C@H](C)[C@@H](O[C@@H]2O[C@H](C)C[C@H](N(C)C)[C@H]2O)[C@](C)(O)C[C@@H](C)C(=O)[C@H](C)[C@@H](O)[C@]1(C)O` [ERYTHROMYCIN], the MIC50 is 8 µg/mL (≈ 10.9 µM) in assay [14], 4 µg/mL (≈ 5.45 µM) in [17] and 0.25 µg/mL (≈ 0.341 µM) in assay [18]. For the same compound, the MIC90 is over 16 µg/mL in assay [14], over 16 µg/mL in assay [17] and 0.25 µg/mL (≈ 0.341 µM) in [18].
